ChEMBL document CHEMBL4342470, “Detection of Active Granzyme A in NK92 Cells with Fluorescent Activity-Based Probe” (J Med Chem, 2020)
Calls of active or inactive are those of the source. The rule behind the calls is not given here. Non-standard residues stand in square brackets, D forms with d. Residues, ends and D or L forms follow the SMILES beside them. ξ: configuration not given here. *: point of attachment. Phe(4-guanidino) = N=C(N)Nc1ccc(C[C@H](N)C(=O)O)cc1; Oic(3aξ,7aξ) = O=C(O)[C@@H]1CC2CCCCC2N1; Phe(4-F) = N[C@@H](Cc1ccc(F)cc1)C(=O)O; ACC = NC(=O)Cc1cc(=O)oc2cc(N*)ccc12; Met(O) = CS(=O)CC[C@H](N)C(=O)O; Tic = O=C(O)[C@@H]1Cc2ccccc2CN1; X1 = Clc1cccc(Cl)c1C*

What was measured:
[1] = biological target: T1, Granzyme A (Homo sapiens) (UniProt P12544); assay: Substrate activity at Granzyme A (unknown origin) expressed in Pichia pastoris incubated for 30 mins by fluorescence based assay
T1 sequence (whole entry): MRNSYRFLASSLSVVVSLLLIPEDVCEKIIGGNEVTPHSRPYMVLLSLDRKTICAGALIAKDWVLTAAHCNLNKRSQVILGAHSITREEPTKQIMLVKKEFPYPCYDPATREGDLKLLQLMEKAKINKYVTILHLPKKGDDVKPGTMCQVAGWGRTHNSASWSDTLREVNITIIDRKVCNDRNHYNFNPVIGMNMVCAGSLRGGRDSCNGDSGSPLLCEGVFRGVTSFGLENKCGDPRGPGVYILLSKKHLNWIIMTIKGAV

[2] = biological target: Granzyme B (Homo sapiens) (UniProt P10144); assay: Substrate activity at Granzyme B (unknown origin) expressed in Pichia pastoris assessed as compound hydrolysis at 200 uM incubated for 30 mins by fluorescence based assay relative to control
[3] = biological target: T2, Granzyme K (Homo sapiens) (UniProt P49863); assay: Inhibition of Granzyme K (unknown origin) expressed in Pichia pastoris using GrKref substrate by spectrofluorometry relative to control; conditions: concentration not given here
T2 sequence (whole entry): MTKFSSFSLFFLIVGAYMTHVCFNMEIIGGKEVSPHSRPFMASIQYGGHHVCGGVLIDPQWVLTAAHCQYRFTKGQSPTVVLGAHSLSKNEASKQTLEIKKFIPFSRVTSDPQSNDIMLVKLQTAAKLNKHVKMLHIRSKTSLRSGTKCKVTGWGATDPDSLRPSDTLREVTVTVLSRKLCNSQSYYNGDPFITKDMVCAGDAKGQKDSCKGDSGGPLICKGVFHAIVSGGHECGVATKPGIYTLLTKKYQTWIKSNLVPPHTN
Summary of the method: (§1)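 Each enzyme preincubated 30 min at 37 °C with 10 μM compound, then its matched ACC substrate added (SK15 for GrA, GrKref, GrBref, Ac-KVPL-ACC for GrM, and the PR3 and hNE substrates). Enzyme levels: GrK 488 nM, GrB 18 nM, GrM 74 nM, hNE 3.3 nM, PR3 3.4 nM. Reference substrates at 200 μM. Fluorescence read at 355/460 nm; residual activity relative to an untreated enzyme control.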

[4] = biological target: T1, Granzyme A (Homo sapiens); assay: Inhibition of Granzyme A (unknown origin) expressed in Pichia pastoris using SK15 substrate by spectrofluorometry relative to control; conditions: concentration not given here; summary of the method: as §1
[5] = biological target: Granzyme B (Homo sapiens) (UniProt P10144); assay: Inhibition of Granzyme B (unknown origin) expressed in Pichia pastoris using GrBref substrate by spectrofluorometry relative to control; conditions: concentration not given here; summary of the method: as §1
[6] = biological target: T3, Myeloblastin (Homo sapiens) (UniProt P24158); assay: Inhibition of PR3 (unknown origin) expressed in Pichia pastoris using Ac-Glu(O-Bzl)-Lys(Ac)-Hyp(Bzl)-Nva-ACC substrate by spectrofluorometry relative to control; conditions: concentration not given here; summary of the method: as §1
T3 sequence (whole entry): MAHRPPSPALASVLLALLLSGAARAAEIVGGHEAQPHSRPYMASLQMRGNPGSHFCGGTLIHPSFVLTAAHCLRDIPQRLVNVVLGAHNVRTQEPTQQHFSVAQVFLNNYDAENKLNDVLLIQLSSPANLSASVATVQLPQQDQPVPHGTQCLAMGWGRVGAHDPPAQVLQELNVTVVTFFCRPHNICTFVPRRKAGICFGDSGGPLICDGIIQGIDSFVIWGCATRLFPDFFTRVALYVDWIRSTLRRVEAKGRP

[7] = biological target: T4, Neutrophil elastase (Homo sapiens) (UniProt P08246); assay: Inhibition of human neutrophil elastase expressed in Pichia pastoris using Ac-Arg(NO)2-Glu(Bzl)-Oic-Abu-ACC substrate by spectrofluorometry relative to control; conditions: concentration not given here; summary of the method: as §1
T4 sequence (whole entry): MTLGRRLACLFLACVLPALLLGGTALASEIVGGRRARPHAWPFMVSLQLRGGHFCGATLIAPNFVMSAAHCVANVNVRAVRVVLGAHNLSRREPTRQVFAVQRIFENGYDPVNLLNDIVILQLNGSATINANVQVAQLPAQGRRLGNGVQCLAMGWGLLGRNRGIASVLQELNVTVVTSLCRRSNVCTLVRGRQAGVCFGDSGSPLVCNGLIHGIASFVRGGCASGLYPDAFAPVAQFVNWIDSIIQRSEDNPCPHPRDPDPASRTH

[8] = biological target: T1, Granzyme A (Homo sapiens); assay: Inhibition of Granzyme A (unknown origin) expressed in Pichia pastoris assessed as second- order inhibition rate constant (Kobs/I ratio) pre-incubated with SK15 substrate for 15 mins before enzyme addition by spectrofluorometry
Summary of the method: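 Recombinant GrA at 350 nM, pre-warmed at 37 °C, added to SK15 substrate that had been preincubated 15 min at 37 °C with varied inhibitor or probe (inhibitor range 714–333 nM, SK15 10 μM). Tris/NaCl/CaCl2/Tween-20 buffer, pH 7.5. AMC-type fluorescence at 355/460 nm under pseudo-first-order conditions to give kobs/I. Mean of at least three experiments with standard deviation.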

[9] = biological target: T5, Granzyme M (Homo sapiens) (UniProt P51124); assay: Inhibition of Granzyme M (unknown origin) expressed in Pichia pastoris using Ac-Lys-Val-Pro-Leu-ACC substrate by spectrofluorometry relative to control; conditions: concentration not given here; summary of the method: as §1
T5 sequence (whole entry): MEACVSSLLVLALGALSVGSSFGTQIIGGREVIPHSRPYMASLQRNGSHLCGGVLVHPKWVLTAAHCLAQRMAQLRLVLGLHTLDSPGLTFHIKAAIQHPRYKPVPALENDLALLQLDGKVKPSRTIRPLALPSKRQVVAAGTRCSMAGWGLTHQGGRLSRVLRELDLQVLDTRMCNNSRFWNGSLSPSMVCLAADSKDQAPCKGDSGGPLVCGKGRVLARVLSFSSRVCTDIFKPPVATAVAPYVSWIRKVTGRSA

Sequence of Granzyme B (Homo sapiens) (P10144 whole entry): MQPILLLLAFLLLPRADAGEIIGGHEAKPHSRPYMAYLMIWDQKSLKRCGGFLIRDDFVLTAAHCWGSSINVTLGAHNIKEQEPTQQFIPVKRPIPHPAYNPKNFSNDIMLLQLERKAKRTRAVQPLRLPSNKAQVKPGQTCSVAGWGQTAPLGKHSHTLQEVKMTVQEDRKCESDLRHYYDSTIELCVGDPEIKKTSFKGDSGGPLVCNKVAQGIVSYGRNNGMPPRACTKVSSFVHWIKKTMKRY

Q: For `CC(=O)N[C@@H](CC[S+](C)[O-])C(=O)NCC(=O)N[C@@H](Cc1ccc(OCc2c(Cl)cccc2Cl)cc1)C(=O)N[C@@H](CCCNC(=N)N)C(=O)Nc1ccc2c(CC(N)=O)cc(=O)oc2c1` (stereo partly drawn) (Ac-[Met(O)]GY(X1)R-{ACC}), which Activity [1] is on record?
A: Active

Q: With `CC[C@H](C)[C@H](NC(C)=O)C(=O)NCC(=O)N1C2CCCCC2C[C@H]1C(=O)N[C@@H](CCCNC(=N)N)C(=O)Nc1ccc2c(CC(N)=O)cc(=O)oc2c1` (stereo partly drawn) (Ac-IG[Oic(3aξ,7aξ)]R-{ACC}) as the compound, how does the Activity [1] read?
A: Active

Q: And the Activity [2]?
A: Active

Q: With `CC(=O)N1Cc2ccccc2C[C@H]1C(=O)NCC(=O)N1C2CCCCC2C[C@H]1C(=O)N[C@@H](Cc1ccc(NC(=N)N)cc1)C(=O)Nc1ccc2c(CC(N)=O)cc(=O)oc2c1` (stereo not given in full) (Ac-[Tic]G[Oic(3aξ,7aξ)][Phe(4-guanidino)]-{ACC}) as the compound, how does the Activity [1] read?
A: Active

Q: How did the Activity [1] turn out when `CC(=O)N1Cc2ccccc2C[C@H]1C(=O)NC(CCc1nc2ccccc2s1)C(=O)N1C2CCCCC2C[C@H]1C(=O)N[C@@H](CCCNC(=N)N)C(=O)Nc1ccc2c(CC(N)=O)cc(=O)oc2c1` (stereo not given in full) was run?
A: Active

Q: With `CC(=O)N[C@@H](CC[S+](C)[O-])C(=O)NCC(=O)N[C@@H](Cc1ccc(F)cc1)C(=O)N[C@@H](Cc1ccc(NC(=N)N)cc1)C(=O)Nc1ccc2c(CC(N)=O)cc(=O)oc2c1` (stereo not given in full) (Ac-[Met(O)]G[Phe(4-F)][Phe(4-guanidino)]-{ACC}) as the compound, how does the Activity [1] read?
A: Active

Q: For `CC(=O)N[C@@H](CC[S+](C)[O-])C(=O)NCC(=O)N1CC(OCc2ccccc2)C[C@H]1C(=O)N[C@@H](CCCNC(=N)N)C(=O)Nc1ccc2c(CC(N)=O)cc(=O)oc2c1` (stereo not given in full), which Activity [1] is on record?
A: Active

Q: How did the Activity [2] turn out when `CC(=O)N[C@@H](CC[S+](C)[O-])C(=O)NCC(=O)N1CC(OCc2ccccc2)C[C@H]1C(=O)Nc1cccc(C(=O)Nc2ccc3c(CC(N)=O)cc(=O)oc3c2)c1` (stereo not given in full) was run?
A: Active

Q: `COC(=O)CCC(=O)N1Cc2ccccc2C[C@H]1C(=O)NCC(=O)N1C2CCCCC2C[C@H]1C(=O)NC(CCCNC(=N)N)P(=O)(Oc1ccccc1)Oc1ccccc1` (stereo not given in full) was tested. Which inhibition [3] did it give?
A: < 20%

Q: What about the inhibition [4] of the same compound?
A: < 20%

Q: And the inhibition [5]?
A: < 20%

Q: What about the inhibition [6] of the same compound?
A: < 20%

Q: And the inhibition [7]?
A: < 20%

Q: What about the Ratio [8] of the same compound?
A: 171000 s⁻¹ M⁻¹

Q: What about the inhibition [9] of the same compound?
A: < 20%
